Key:
L1210 (1565) [1] = assay: Percent inhibition against cells in G 1 phase by the compound at the dose 5 uM; format: functional; conditions: Mus musculus
L1210 (1565) [2] = assay: Inhibitory activity against L 1210 cell proliferation; format: functional, cell-based; conditions: Mus musculus
Outline: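 L1210 murine leukemia cells grown in RPMI 1640 with 10% fetal calf serum, 2 mM L-glutamine, penicillin/streptomycin and 10 mM Hepes (pH 7.4). Cells exposed to graded drug concentrations for 48 h. Microculture tetrazolium assay read-out; IC50 is the concentration reducing optical density by 50% relative to untreated controls.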

L1210 (1565) [3] = assay: Percent inhibition against cells in G 1 phase by the compound at the dose 10 uM; format: functional; conditions: Mus musculus
L1210 (1565) [4] = assay: Percent inhibition against cells in G 1 phase by the compound at the dose 25 uM; format: functional; conditions: Mus musculus
L1210 (1565) [5] = assay: Percent inhibition against cells in G 1 phase by the compound; format: functional, Mus musculus

SMILES	IC50 (L1210 (1565) [2]) [µM]	also measured
CCCCCOc1cc2c(cc1OC)CCN=C2C(=O)c1ccccc1	3.7	inhibition at 5 µM (L1210 (1565) [1]): 63%
COc1cc2ccnc(C(=O)c3ccccc3)c2cc1O	> 10	
COc1cc2c(cc1OCc1ccccc1)CCN=C2C(=O)c1ccccc1OC	> 10	
C[N+]1=C(C(=O)c2ccccc2)c2ccc(OCc3ccccc3)cc2CC1	9.8	
CCCCCOc1cc2ccnc(C(=O)c3ccccc3)c2cc1OC	> 10	
CCCCCOc1ccc2c(c1)CCN=C2C(=O)c1ccccc1	1	inhibition at 5 µM (L1210 (1565) [1]): 63%
COc1cc2c(cc1O)C(C(=O)c1ccccc1)=NCC2	> 10	
COc1cc2c(C(=O)c3ccc(O)cc3)nccc2cc1OCc1ccccc1	11.5	
COc1cc2c(cc1OCc1ccccc1)CCN=C2C(=O)c1cccc(O)c1	5.3	inhibition at 5 µM (L1210 (1565) [1]): 67%
COc1cc2c(C(=O)c3ccccc3)nccc2cc1OCc1ccccc1	> 10	
COc1ccc(C(=O)C2=NCCc3cc(OCc4ccccc4)ccc32)cc1	> 10	
COc1cc2c(cc1OCc1ccccc1)C(C(=O)c1ccccc1)=NCC2	3.6	
COc1ccc(C(=O)C2=[N+](C)CCc3cc(OCc4ccccc4)c(OC)cc32)cc1OC	> 10	
COc1cc2c(cc1OCc1ccccc1)CCN=C2C(=O)c1ccccc1	4.1	inhibition at 10 µM (L1210 (1565) [3]): 85%
CCCCCOc1cc2c(cc1OC)C(C(=O)c1ccccc1)=NCC2	4.5	
O=C(C1=NCCc2cc(OCc3ccccc3)ccc21)c1ccccc1	6.5	inhibition at 10 µM (L1210 (1565) [3]): 54%
CC(C)COc1ccc2c(c1)CCN=C2C(=O)c1ccccc1	11.9	
COc1cc2c(cc1OCc1ccccc1)CCN=C2C(=O)c1cccc(S(=O)(=O)c2ccc(C)cc2)c1	4.1	inhibition at 25 µM (L1210 (1565) [4]): 70%
C/C=C/COc1cc2c(cc1OC)C(C(=O)c1ccccc1)=NCC2	13.1	
CCCCCOc1cc2c(cc1OC)C(C)=NCC2	7.7	Inhibition (L1210 (1565) [5]): 72%
COc1cc2c(cc1OCc1ccccc1)CCN=C2c1ccccc1	> 10	
COc1cc2c(cc1OCc1ccccc1)CCN=C2C(=O)c1cccc(OC(C)=O)c1	4.7	
COc1cc2c(cc1OCc1ccccc1)CCN=C2C(=O)c1ccccc1O	> 10	
COc1cc2c(cc1O)CCN=C2c1ccccc1	> 10	

SMILES	IC50 (L1210 (1565) [2]) [µM]	also measured
COc1cc2c(cc1OCC(C)C)CCN=C2C(=O)c1ccccc1	6.1	inhibition at 25 µM (L1210 (1565) [4]): 63%
COc1cc2ccnc(C(=O)c3ccccc3)c2cc1OCc1ccccc1	> 10	
COc1cc2c(C(=O)c3ccccc3O)nccc2cc1OCc1ccccc1	> 10	
CCCCC1=NCCc2cc(OCc3ccccc3)c(OC)cc21	> 10	
CC(C)=CCOc1ccc2c(c1)CCN=C2C(=O)c1ccccc1	3.8	
C/C=C/COc1ccc2c(c1)CCN=C2C(=O)c1ccccc1	> 10	
COc1ccc(C(=O)C2=NCCc3cc(OCc4ccccc4)c(OC)cc32)cc1OC	13	
COc1cc2c(C(=O)c3cccc(O)c3)nccc2cc1OCc1ccccc1	11.6	
COc1cccc(C(=O)C2=NCCc3cc(OCc4ccccc4)ccc32)c1	1.4	
COc1cc2c(cc1OCc1ccccc1)CCN=C2c1ccccc1O	> 10	
COc1cc2c(cc1O)CCN=C2C(=O)c1ccccc1	> 10	
COc1ccc(C(=O)C2=NCCc3cc(OCc4ccccc4)ccc32)cc1OC	> 10	
COc1cc2c(cc1OCC=C(C)C)CCN=C2C(=O)c1ccccc1	9.4	inhibition at 25 µM (L1210 (1565) [4]): 65%
COc1cc2c(C(=O)c3ccccc3)nccc2cc1O	> 10	
COc1cc2c(cc1OCc1ccccc1)CCN=C2C(=O)c1ccc(O)cc1	> 10	
COc1cc2c(cc1OCc1ccccc1)CCN=C2C(=O)c1ccccc1OS(=O)(=O)c1ccc(C)cc1	> 10	
COc1ccccc1C(=O)C1=NCCc2cc(OCc3ccccc3)ccc21	12.3	
CCOc1cc2c(cc1OC)C(C(=O)c1ccccc1)=NCC2	11.9	
COc1cc2c(cc1OCc1ccccc1)CCN=C2C(=O)c1ccc(OS(=O)(=O)c2ccc(C)cc2)cc1	> 10	
COc1cccc(C(=O)C2=NCCc3cc(OCc4ccccc4)c(OC)cc32)c1	2.5	
COc1ccc(COc2cc3c(cc2OC)C(C(=O)c2ccccc2)=NCC3)cc1	11.1	
COc1ccc(COc2cc3ccnc(C(=O)c4ccccc4)c3cc2OC)cc1	> 10	
CCCCC1=NCCc2cc(OCc3ccccc3)ccc21	> 10	
c1ccc(COc2ccc3c(c2)CCN=C3c2ccccc2)cc1	> 10	

— ChEMBL document CHEMBL1135828, “Syntheses and antitumor targeting G1 phase of the cell cycle of benzoyldihydroisoquinolines and related 1-substituted isoquinolines” (J Med Chem, 2002)
